Data taken from publication PMC6531306 (Theranostics, 2019).
Values belong to the compound of their own block, whether it stands above or below them.

Assays:
[1] = system: isolated a and a'c domains of PDI; test: PDI reductase assay with isolated domains; type: biochemical; settings: domains 1.6 μM; PACMA31 100 μM, 35G8 1 μM
Summary of the method: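 Isolated His-tagged a and a'c domains were expressed in E. coli and Ni-NTA purified. Each domain was incubated with test compound for 45 min at room temperature in 100 mM sodium phosphate, 2 mM EDTA, 8 μM DTT, pH 7.0. DTT (100 μM) and insulin (130 μM) were then added, and aggregation of reduced insulin B chain was monitored at 650 nm.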

U87MG xenografts = test: Mouse flank xenograft model of GBM; type: in vivo, mice; settings: TMZ 5 mg/kg oral gavage, five days/week, two weeks
Summary of the method: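 Athymic nude Foxn1nu mice (4–6 weeks) bore subcutaneous flank U87MG or D54 xenografts (250,000 cells in RPMI:Matrigel 1:1). From 100 mm3, they received test compound 20 mg/kg i.p. in 5 % DMSO/65 % 1,2-propanediol/30 % saline and/or TMZ 5 mg/kg in Ora-Plus by oral gavage, five days/week for two weeks. Body weight was recorded twice weekly.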

U87MG cells = type: cell-based, human; settings: Hallmark E2F Targets
Sox2 = test: Western blot of stemness marker; type: cell-based; settings: Figure 4H
Summary of the method: (§1)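 Protein was measured by BCA. Lysates were resolved on 10 % or 4–12 % gels and transferred to PVDF. Membranes were blocked (StartingBlock or 5 % BSA) and probed with primary antibodies. Detection used DyLight 800 infrared imaging or HRP secondaries with ECL.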

[2] = system: PDI, PDIp, ERp57, ERp46, ERp72, P5, and ERp18; test: PDI reductase assay, panel of PDI family members; type: biochemical; settings: family members 1 μM, compound 40 μM
[3] = system: D54, U87MG and A172 cells; test: Western blot of DNA repair and DDR proteins; type: cell-based, human; settings: 24 hours
Summary of the method: as §1

a'c domain of PDI = a'c domain of PDI (Homo sapiens, UniProt P07237); test: AMS assay; type: binding; settings: 20 μM domain, 40 μM compound, 1 h
Summary of the method: (§2)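 Isolated a or a'c domain (20 μM) was incubated with or without 40 μM test compound for 1 h in PBS at 25 °C. Free thiols were then blocked with 2 mM AMS. Samples were resolved by SDS-PAGE and stained with Coomassie blue.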

a domain of PDI = a domain of PDI (Homo sapiens, UniProt P07237); test: AMS assay; type: binding; settings: 20 μM domain, 40 μM compound, 1 h
Summary of the method: as §2

a'c domain of PDI, sequence (P07237 349-508 limits assumed): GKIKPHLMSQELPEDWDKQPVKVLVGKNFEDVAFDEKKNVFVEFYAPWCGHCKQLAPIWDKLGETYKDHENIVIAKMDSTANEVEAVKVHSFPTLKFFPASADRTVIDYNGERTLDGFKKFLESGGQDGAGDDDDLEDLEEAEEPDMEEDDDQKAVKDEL
a domain of PDI, sequence (P07237 18-134 limits assumed): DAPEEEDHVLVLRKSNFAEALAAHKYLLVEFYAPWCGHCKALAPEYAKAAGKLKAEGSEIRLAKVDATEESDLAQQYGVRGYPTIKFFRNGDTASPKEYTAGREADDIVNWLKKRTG

- inhibition of reductase activity of isolated domains [1]: did not inhibit
Compound: C[C@]12CC[C@@H]3c4ccc(O)cc4CC[C@H]3[C@@H]1CC[C@@H]2O [Estradiol, estradiol]

Compound: Cn1nnc2c(C(N)=O)ncn2c1=O [TMZ, temozolomide]
- decrease in body weight (U87MG xenografts): 15%

- inhibition of reductase activity of isolated domains [1]: did not inhibit
Compound: CCN(C)C(=O)C1(CCOc2ccccc2)CCN(Cc2ccc(O)c(Cl)c2)CC1 [bepristat 1a]

- inhibition of reductase activity of isolated domains [1]: inhibit reductase activity
- selectivity among PDI family members [2]: inhibits all tested PDI family enzymes
- AMS binding to a'c domain thiols (a'c domain of PDI): blocked AMS binding
- AMS binding to a domain thiols (a domain of PDI): blocked AMS binding
Compound: PACMA31
- genes of the E2F targets gene set downregulated (U87MG cells): 72%
- Sox2 protein expression (Sox2): dose-dependently abrogated
- E2F1 and RAD51 protein expression [3]: dose-dependently lower
